Measurements reported in ChEMBL document CHEMBL4513216, “Probing the Open Global Health Chemical Diversity Library for Multistage-Active Starting Points for Next-Generation Antimalarials” (ACS Infect Dis, 2020).

Test: Toxicity liver stage against HepG2, at 10uM
Assay type: cell-based
Set-up: test concentration 10 uM, cell line HepG2-A16-CD81EGFP
Settings: human, HepG2-A16-CD81EGFP cells; read-out: INHIBITION
Summary of the method: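 Uninfected HepG2-A16-CD81EGFP cells, 3 × 10^3 per well, 1536-well, plated on prespotted compound at 10 μM final, parasite-free screening media added to match infected plates; puromycin 10 μM positive, DMSO 0.5% negative; run in parallel with 48 h PbLuc assay at 37 °C, 5% CO2; viability by CellTiter-Glo luminescence, normalized to controls.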

Row | Compound | cytotoxicity at 10 µM
1 | Cn1ncc2c1CCCN(C(=O)C1CCCC1)C2 | 4.13%
2 | Cc1ccc(-c2noc([C@@H]3C[C@H](NC(=O)NC(C)C)CN3C)n2)cc1 | 3.31%
3 | O=C(O)CN1CCC(c2ccccc2)C1 (centres undefined) | 1.67%
4 | CN(CC(=O)N1CCc2[nH]c3ccccc3c2C1)CC1OCCO1 | -1.63%
5 | O=c1c(NCCNCCO)c(N2CCN(c3ccc(F)cc3)CC2)c1=O | -5.46%
6 | CC(C)C(=O)Nc1ccc(Oc2ccc3c(c2)OCO3)nc1 | -12.4%
7 | Cc1nc(C(=O)N2CCN(S(C)(=O)=O)CC2)c(-c2ccccc2Cl)s1 | 4.37%
8 | Cn1cccc1C(O)CNC(=O)c1ccc(F)c(F)c1 (centres undefined) | -1.29%
9 | CCS(=O)(=O)N1C[C@H](c2nc(C)no2)C[C@H]2OCC[C@H]21 | -119%
10 | Cc1ccc(C(=O)N2C[C@@H]3C[C@@H](c4nnc(C5CC5)o4)O[C@@H]3C2)s1 | -133%
11 | Cc1oc(-c2nc(C#N)c(NCC(C)C)o2)cc1S(=O)(=O)N1CCCC1 | 13.1%
12 | O=c1cc2c(nn1CN1CCN(c3cccc(Cl)c3)CC1)CCC2 | -3.19%
13 | CCn1cc(Cl)c(C(=O)NCCOC)n1 | 7.05%
14 | CS(=O)(=O)Nc1ccn(Cc2cccc(Cl)c2)n1 | 8.66%
15 | COC(=O)C1=C(C)N=C2SCC(=O)N2C1c1cnn(C)c1C (centres undefined) | 4.01%
16 | O=C(Cn1cc(C(=O)O)cn1)Nc1c(Cl)cccc1Cl | 1.57%
17 | COc1c(Br)c(CC2CC(CO)=NO2)c(OC)c2c1OCO2 (centres undefined) | 6.36%
18 | CCn1cc(CCC(=O)NCc2csc(C3CC3)n2)c(C)n1 | -8.78%
19 | c1cc(C2CCN(c3cnccn3)CC2)ncn1 | 2.64%
20 | CC(C(=O)N1CCCCC1)n1nc(-c2cccs2)cc(N)c1=O (centres undefined) | 10.8%
21 | Cc1nc(C)n(CCNC(=O)C2(C)CC(c3ccccc3)=NO2)n1 (centres undefined) | 7.92%
22 | Cc1c(CCC(=O)N2CCCC2c2ccnc(N(C)C)c2)cnn1C (centres undefined) | 0.469%

Row | Compound | cytotoxicity at 10 µM
23 | CC(C)c1nnc(NC(=O)N(C)Cc2ccc(C(N)=O)cc2)s1 | 12%
24 | CCc1nnsc1C(=O)N(C)Cc1nnc2n1CCC2 | -0.862%
25 | CCOCC(=O)Nc1nccn1Cc1ccccc1Cl | -0.678%
26 | CCOc1nnc(CN2CCCC(c3nc4ccccc4[nH]3)C2)s1 (centres undefined) | 14.6%
27 | CN(CC(=O)Nc1cc(-n2nnnc2C2CC2)ccc1F)C1CCC1 | 8.83%
28 | Cc1csc(-c2cccc(NC(=O)N3CCOCC3)c2)n1 | -6.35%
29 | COc1cccc(C(CO)NC(=O)Cc2ccc(F)c(Br)c2)c1 (centres undefined) | 8.44%
30 | CS(=O)(=O)CCn1ccc(NC(=O)Cc2c[nH]c3ccccc23)n1 | 2%
31 | COCCS(=O)(=O)N(Cc1cscn1)c1ccccc1 | -3.3%
32 | Cc1ccc(-c2noc(CCC(=O)NC(C)Cn3cccn3)n2)cc1 (centres undefined) | 8.41%
33 | O=C(NCCCO)NCCc1cc(F)ccc1F | 2.37%
34 | O=C(NCCN1CCCCCC1=O)NCc1ccc(Cl)s1 | -1.08%
35 | CCc1noc(CN2CCCC2C(=O)OCc2ccccc2)n1 (centres undefined) | -1.57%
36 | O=C(c1ccc(-n2ccnn2)cc1)N(CC1CC1)c1cccnc1 | 22.5%
37 | CN(CCOc1ccc(C#N)cc1)CC1CCS(=O)(=O)C1 (centres undefined) | -6.94%
38 | COCCC1(CNC(=O)Nc2ccc(-n3cccn3)cc2)CCC1 | -2.75%
39 | Cc1ccc(CN(C)C(=O)CCNS(=O)(=O)c2cccnc2)cc1 | -10.6%
40 | Cc1cccc(C(=O)N2CCN(S(C)(=O)=O)[C@@H](C)C2)c1Cl | 5.58%
41 | O=C(C(CNCc1cccnc1)c1ccccc1)N1CCOCC1 (centres undefined) | 2.49%
42 | O=C(NCc1ccccn1)NC1CCCN(c2ncccn2)C1 (centres undefined) | 6.21%
43 | COCCN(Cc1ccccc1)c1cc(C)ncn1 | 7.41%
44 | Cc1cnn(CCNCC(=O)NC2(C#N)CCCC2)c1 | -13.2%

Row | Compound | cytotoxicity at 10 µM
45 | FC(F)Sc1ccc(NCc2nnc(C3CC3)o2)cc1 | 14.7%
46 | CCc1cc(CNC(=O)C2CCCN(C(=O)NCC(C)C)C2)[nH]n1 (centres undefined) | 7.23%
47 | O=C(Nc1ccccc1OC1CCOC1)c1[nH]nc2c1CCCC2 (centres undefined) | 0.271%
48 | COc1cccc2c1N(Cc1noc(C(C)(C)C)n1)CCC2 | 10.9%
49 | O=C(NCCNc1ccc(C(F)(F)F)cn1)c1ccoc1 | -2%
50 | CC(C)(CNc1cn[nH]c(=O)c1Cl)c1ccc2c(c1)OCCO2 | 2%
51 | N#CCc1ccc(OCC(=O)NS(=O)(=O)c2cccs2)cc1 | 13.6%
52 | Cc1cc(NC(=O)N2CCCC2C(=O)NC2CC2)c2ncccc2c1 (centres undefined) | -2.43%
53 | CC(CNC(=O)NCc1ccco1)CC1(C)OCCO1 (centres undefined) | -7.25%
54 | Cc1cnn(CCCNC(=O)NCCC(=O)Nc2ccccc2)c1 | 2.72%
55 | CC(NC(=O)NCCCN1CCCC1=O)c1ccc(Cl)s1 (centres undefined) | -8.28%
56 | CCN(CC)C(=O)CNS(=O)(=O)c1cc(Br)ccc1F | -45.9%
57 | CC(CS(C)(=O)=O)NCc1cc(Cl)ccc1F (centres undefined) | -46.6%
58 | Cc1ccc(C(=O)NC(CN2CCCC2=O)c2ccccc2)c(=O)[nH]1 (centres undefined) | -2.23%
59 | COc1cccc(CCNS(=O)(=O)c2ccc(NC(C)=O)cc2)c1 | 1.54%
60 | CCO[C@@H]1CC[C@H]2[C@H]1OCCN2C(=O)c1nn(C)c2ccccc12 | -2.69%
61 | Cn1cc(C[C@H]2[C@H](O)CCN2Cc2ccc3c(c2)OCO3)cn1 | -80.5%
62 | Cc1nnc([C@@H]2CC[C@@H]3[C@@H](CCN3S(=O)(=O)C3CC3)O2)o1 | -77%
63 | CCC1COC2(CCN(C(=O)c3ccco3)CC2)C1 (centres undefined) | -65.4%
64 | O=C(c1cnccn1)N1CC[C@H]2[C@@H]1CCC(=O)N2c1cccnc1 | -81.6%
65 | COc1cc(N2CC[C@H](O)[C@@H]2Cc2cnn(C)c2)ncn1 | 1.72%
66 | Cc1nc(CN(C)Cc2nc(-c3ccncc3)no2)co1 | -0.187%

Row | Compound | cytotoxicity at 10 µM
67 | COC(=O)c1ccc2ccn(CC3COCCO3)c(=O)c2c1 (centres undefined) | 3.26%
68 | Cn1nc(CN2CCCCC(N)C2)c2c(Cl)cccc21 (centres undefined) | -5.99%
69 | Cc1ccccc1N1CCCN(C(=O)CN2C(=O)OC[C@@H]2C(C)C)CC1 | 4.02%
70 | CN(Cc1nc(-c2ccccc2)no1)C(=O)CNS(C)(=O)=O | 0.0773%
71 | CCC[C@@H]1CN(Cc2nnc(-c3cccnc3)o2)C[C@H]1NC(C)=O | -4.89%
72 | O=C(c1cc(Cl)ccc1OC1CCN(C2CCCC2)CC1)N1CCCO1 | -2.54%
73 | Cc1[nH]ccc1C(=O)N1CCC2(CC1)c1nc[nH]c1CCN2S(C)(=O)=O | 6.63%
74 | Cc1c(-c2ccccc2)ncn1CCCNc1cccnc1 | 2.06%
75 | CCCSc1ncc(C2CC(=O)NCc3nc4ccccn4c32)cn1 (centres undefined) | -6.53%
76 | CCOC(=O)N1CCN(C(=O)C2Cc3ccccc3CN2C)CC1 (centres undefined) | -19.2%
77 | CCc1nc(CCn2cc(-c3nccn3C)nn2)no1 | -55.3%
78 | Cc1ccc2oc(=O)n(CC(=O)N3CCC4(CC3)CN(C)C(=O)O4)c2c1 | -13.8%
79 | COC[C@]1(O)CCN(Cc2ccc(N(C)C)nc2)CC1(C)C | 7.63%
80 | CC(C(=O)N1CCC(c2[nH]ncc2-c2ccccc2)CC1)n1cncn1 (centres undefined) | -0.815%
81 | N[C@@H]1CC[C@@H]1NC(=O)c1ccccc1OC(F)(F)C(F)F | 1.5%
82 | CC(C)(C(=O)N1CCCC(OCc2cccnc2)C1)n1cccc1 (centres undefined) | -4.06%
83 | Cc1ccc(S(N)(=O)=O)cc1C(=O)N1C[C@@H](CN(C)C)[C@@H](CO)C1 | -0.187%
84 | COc1ccc(CN2CC3(CCNCC3)CCC2=O)c(F)c1F | 10.9%
85 | Cc1ccc(F)c(OC2(C(=O)O)CCN(C(=O)c3ccncc3)CC2)c1 | 5.03%
86 | CN(C)c1ccc(C(=O)N2C[C@@H](CN3CCCCC3)[C@@H](CO)C2)cc1 | -1.72%
87 | CCN(c1ccc(C(=O)N2CCC(C)CC2)cc1)S(=O)(=O)CC | 7.36%
88 | COc1cccc(OCC2CCCN(Cc3ncc[nH]3)C2)c1 (centres undefined) | 4.97%

Row | Compound | cytotoxicity at 10 µM
89 | CCC(=O)N1CCC(Cc2nccnc2Nc2ccccn2)CC1 | 5.82%
90 | Fc1ccc(CN2CCCC2c2cncc(-n3ccnc3)n2)cc1 (centres undefined) | 5.82%
91 | CC1CN(CC(=O)NCc2ccccc2)CCN1Cc1nccn1C (centres undefined) | -16.2%
92 | Cc1nc2n(n1)CC(NCc1csc(-c3ccsc3)n1)CC2 (centres undefined) | -0.544%
93 | Cc1cc(C(=O)NCc2ccc(N3CCN(C)CC3)nc2)c(C)s1 | -8.74%
94 | COCc1ccccc1CNc1nnc(C)c(C)c1C#N | -2.48%
95 | CC1COCCN1Cc1nc(-c2cccs2)no1 (centres undefined) | -7.79%
96 | OC(COc1ccc(F)cc1)CN1CCC(Cn2cccn2)CC1 (centres undefined) | -9.07%
97 | CCn1cnnc1CNC(=O)N1CCC(Cc2cccnc2)CC1 | 4.38%
98 | CN(C)CC1COCCN1C(=O)c1ccccc1C(=O)c1ccccc1 (centres undefined) | 1.12%
99 | Cc1ccc(C(=O)N2CC[C@H]3[C@@H]2CCC(=O)N3c2cccnc2)o1 | -106%
100 | COc1ccc(CN2C[C@@H]3OCCN(C)[C@@H]3C2)cc1 | -74.8%
101 | CO[C@@H]1CCN(Cc2c(C)noc2C)[C@@H]2CN(Cc3cccnc3)C[C@@H]21 | 11.9%
102 | NC(c1ccc(Cl)cc1)c1cccs1 (centres undefined) | -17.1%
103 | O=C1[C@H]2CN(Cc3ccc(F)cc3)C[C@H]2CN1c1ccsc1 | -87.8%
104 | Cc1csc([C@@H]2C[C@H]3CN(c4ncc(F)cn4)C[C@H]3O2)n1 | 6.88%
105 | Cc1ccc(CN2CC[C@@H](O)[C@@H]2Cc2cnn(C)c2)o1 | -71%
106 | Cc1nc(CNC(C)c2cccc(N3CCCC3=O)c2)cs1 (centres undefined) | 5.01%
107 | Cn1ccc(C(=O)N2CCC3(CCN3c3ncccn3)C2)n1 (centres undefined) | 9.41%
108 | N#Cc1cccc(CN2CC[C@@H]3[C@@H]2CC(=O)N3Cc2cccnc2)c1 | 5.2%
109 | CSc1ncccc1C(=O)N1C[C@@H]2CC[C@H]1CN(CC(=O)N(C)C)C2 | 2.9%
